Laboratory results published in PMC3844559 (Journal of medicinal chemistry, 2013).
No end group written: not given here. *: point of attachment. X1 = S‑(2,3-bis(palmitoyloxy)-(2R)-propyl)‑R‑cysteinyl, CCCCCCCCCCCCCCCC(=O)OC[C@H](CSC[C@H](N)C(=O)*)OC(=O)CCCCCCCCCCCCCCC

What was measured:
[1] = system: ex vivo human blood models; conditions: cited from earlier work
rabbit models = conditions: cited from earlier work
[2] = system: murine models of immunization; conditions: cited from earlier work
human TLR2 = human TLR2 (Homo sapiens, UniProt O60603); experiment: human TLR2-specific NF-κB reporter gene assay; type: cell-based; conditions: for EC50: hTLR2-Agonistic Activity (EC50 in nM), human TLR2-specific reporter gene assay; for hTLR2-specific agonistic activity: reporter gene assays
aqueous solubility = type: physicochemical; conditions: water
[3] = stability of aqueous stocks / accelerated stability testing; type: physicochemical; conditions: for stability of aqueous stocks: aqueous stocks on storage
[4] = system: human PBMCs or human whole blood; experiment: proinflammatory cytokine induction, 5-plex cytometric bead assays; type: cell-based; conditions: 5-plex cytometric bead assays (data not shown)
human PBMCs = experiment: 41-plex chemokine/cytokine immunoassay in hPBMC; type: cell-based; conditions: 12 h, 41-plex immunoassay
Method in brief: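 Fresh human PBMCs were isolated on Ficoll-Hypaque gradients from venipuncture blood. Cells were plated at 10⁵ per well, stimulated 12 h with graded concentrations of test compound, with LPS as reference. Supernatants were collected by centrifugation and assayed in duplicate for 41 cytokines/chemokines by magnetic bead multiplex; intra-assay CV was 4–8%. Data are means of duplicates from a representative experiment.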

[5] = system: granulocytes and monocytes in human whole blood; experiment: CD11b upregulation by flow cytometry in whole human blood; type: cell-based; conditions: 1 h
Method in brief: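 Heparin-anticoagulated whole blood from healthy volunteers was added to serial dilutions of test compound, with reference compounds and fRPMI negative controls, then held 1 h at 37 °C. Cells were stained with CD11b-PE/CD14-APC for 30 min at 4 °C in the dark, then lysed/fixed and washed twice in saline. 100,000 gated events were acquired. Granulocytes were gated by forward/side scatter, monocytes by CD14.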

rabbits = experiment: safety evaluation in rabbits; type: in vivo, rabbit
Method in brief: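 Rabbits (n=3 per group) received test compound 100 μg/dose, LPS 1 μg/dose (positive control) or saline vehicle. Doses were in sterile saline without excipients, 0.5 mL, as an i.v. bolus into the marginal ear vein. Blood was drawn from the contralateral ear at 0, 2 and 6 h for total/differential leukocytes, band forms, hemoglobin and MCH. Core temperature was logged by rectal thermistor probe.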

patients = conditions: cited from earlier work
[6] = single i.v. bolus, 38 100 μg, LPS 1 μg

Sequence of human TLR2 (O60603 21-784): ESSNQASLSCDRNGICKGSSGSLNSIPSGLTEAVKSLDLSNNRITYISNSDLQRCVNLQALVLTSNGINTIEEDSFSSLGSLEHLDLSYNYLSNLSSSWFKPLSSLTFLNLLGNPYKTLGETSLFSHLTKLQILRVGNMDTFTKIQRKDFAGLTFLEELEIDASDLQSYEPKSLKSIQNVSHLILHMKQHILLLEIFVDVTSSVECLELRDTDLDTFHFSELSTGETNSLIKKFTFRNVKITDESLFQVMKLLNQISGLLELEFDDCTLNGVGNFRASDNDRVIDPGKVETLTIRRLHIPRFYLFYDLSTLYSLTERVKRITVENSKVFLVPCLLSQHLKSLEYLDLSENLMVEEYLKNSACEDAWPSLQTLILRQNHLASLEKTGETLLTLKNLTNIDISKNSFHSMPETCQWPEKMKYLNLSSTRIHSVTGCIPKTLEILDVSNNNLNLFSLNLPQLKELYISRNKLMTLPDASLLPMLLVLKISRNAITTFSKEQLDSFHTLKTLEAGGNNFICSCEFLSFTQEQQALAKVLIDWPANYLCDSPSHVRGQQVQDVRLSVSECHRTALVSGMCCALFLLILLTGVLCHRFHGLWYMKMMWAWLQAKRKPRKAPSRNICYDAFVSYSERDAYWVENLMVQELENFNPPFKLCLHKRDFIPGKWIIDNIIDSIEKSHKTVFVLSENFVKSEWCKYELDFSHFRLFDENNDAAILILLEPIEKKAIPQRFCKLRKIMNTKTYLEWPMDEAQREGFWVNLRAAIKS

Molecule | EC50 (human TLR2) | aqueous solubility (aqueous solubility) | hTLR2-specific agonistic activity (human TLR2) | other results
CCCCCCCCCCCCCCCC(=O)OCC(CSC[C@H](N)C(=O)N[C@@H](CO)C(=O)O)OC(=O)CCCCCCCCCCCCCCC (mixture of isomers) [Compound 2, S-[2,3-bis(palmitoyloxy)-(2RS)-propyl]-R-cysteinyl-S-serine] | – | – | – | levels of proinflammatory mediators such as TNF-α, IL-1β and IL-18 ([1]; earlier findings): virtually undetectable levels; pro-inflammatory activity (TNF-α, IL-1β, IL-6, IL-8 production) ([1]; ex vivo human blood models): devoid of any detectable pro-inflammatory activity; local reactogenicity and pyrogenicity (rabbit models): devoid of; adjuvanticity [2]: potently adjuvantic
CCCCCCCCCCCCCCCC(=O)OCCSC[C@H](NC(C)=O)C(=O)N[C@@H](COC(=O)[C@@H](N)CCCCN)C(=O)OC [Compound 12, 2-(((R)-2-Acetamido-3-(((S)-3-(((S)-2,6-diaminohexanoyl)oxy)-1-methoxy-1-oxopropan-2-yl)amino)-3-oxopropyl)thio)ethyl palmitate] | 1.5 nM | highly water soluble | retained hTLR2-specific agonistic activity | stability of aqueous stocks [3]: found to be unstable
CCCCCCCCCCCCCCCC(=O)OCCSC[C@H](NC(C)=O)C(=O)N[C@@H](COC(=O)CCC(=O)O)C(=O)OC [Compound 14, (7S,10R)-10-Acetamido-7-(methoxycarbonyl)-4,9,16-trioxo-5,15-dioxa-12-thia-8-azahentriacontan-1-oic acid] | 0.65 nM | highly water soluble | retained hTLR2-specific agonistic activity | –
CCCCCCCCCCCCCCCC(=O)OCCSC[C@H](NC(C)=O)C(=O)N[C@@H](COC(=O)c1cccnc1)C(=O)OC [Compound 15, (S)-2-((R)-2-Acetamido-3-((2-(palmitoyloxy)ethyl)thio)propanamido)-3-methoxy-3-oxopropyl nicotinate] | 0.75 nM | – | retained hTLR2-specific agonistic activity | –
CCCCCCCCCCCCCc1cn(CCSC[C@H](NC(C)=O)C(=O)N[C@@H](CO)C(=O)OC)nn1 [Compound 24, (S)-Methyl 2-((R)-2-acetamido-3-((2-(4-tridecyl-1H-1,2,3-triazol-1-yl)ethyl)thio)propanamido)-3-hydroxypropanoate] | 290 nM | – | – | –
CCCCCCCCCCCCCCCCOC(=O)NCCSC[C@H](NC(C)=O)C(=O)N[C@@H](CO)C(=O)NCCCN(C)C [Compound 38, Hexadecyl ((8S,11R)-11-acetamido-8-(hydroxymethyl)-2-methyl-7,10-dioxo-13-thia-2,6,9-triazapentadecan-15-yl)carbamate] | 0.25 nM | – | – | solubility (aqueous solubility): > 10000 µg/mL; chemical stability under accelerated stability testing conditions ([3]; accelerated stability testing): retained excellent chemical stability; proinflammatory cytokine signatures [4]: could not detect any significant proinflammatory cytokine signatures; chemokine induction (MCP-1, MCP-3, MDC, IL-8) (human PBMCs): prominent biphasic induction; CD11b upregulation in monocytes ([5]; CD14+ gated): strong monocytic CD11b upregulation; CD11b upregulation in neutrophils (granulocytes) ([5]; relative to 2): upregulated CD11b very potently; pyrogenicity (febrile response, core temperature) (rabbits; [6]): did not induce any such effects; total leukocyte and lymphocyte counts in peripheral blood (rabbits; [6]): did not induce any such effects; observable adverse effects, dose-escalation study (rabbits; up to 100 μg/animal, intramuscular or intravenous bolus): did not result in any observable adverse effects
S-[2,3-bis(palmitoyloxy)-(2R)-propyl]-R-cysteinyl-GNNDESNISFKEK (X1-GNNDESNISFKEK) [Compound 1] | – | – | – | well tolerated dose, intra-tumoral injection (patients; ten patients with pancreas carcinomas, 20–30 μg injected during surgery): up to 20 μg; systemic side effects, intra-tumoral injection (patients; ten patients with pancreas carcinomas, 20–30 μg): no systemic side effects were noted; systemic side effects, application on punch biopsy skin lesions (patients; twelve patients, 0.125–1.0 μg): other than transient and self-limited erythema, no systemic side effects were noted

Continued, in another order:

EC50 (human TLR2) | aqueous solubility (aqueous solubility) | Molecule | hTLR2-specific agonistic activity (human TLR2) | other results
1.5 nM | highly water soluble | CCCCCCCCCCCCCCCC(=O)OCCSC[C@H](NC(C)=O)C(=O)N[C@@H](CCCCN)C(=O)OC [Compound 10, 2-(((R)-2-Acetamido-3-(((S)-6-amino-1-methoxy-1-oxohexan-2-yl)amino)-3-oxopropyl)thio)ethyl palmitate] | – | stability of aqueous stocks [3]: significant loss of activity of aqueous stocks in less than a week
5.84 nM | highly water soluble | CCCCCCCCCCCCCCCC(=O)OCCSC[C@H](NC(C)=O)C(=O)N[C@@H](COS(=O)(=O)O)C(=O)OC [Compound 13, 2-(((R)-2-Acetamido-3-(((S)-1-methoxy-1-oxo-3-(sulfooxy)propan-2-yl)amino)-3-oxopropyl)thio)ethyl palmitate] | retained hTLR2-specific agonistic activity | –
12.8 nM | – | CCCCCCCCCCCCCCCC(=O)NCCSC[C@H](NC(C)=O)C(=O)N[C@@H](CO)C(=O)OC [Compound 22, (S)-Methyl 2-((R)-2-acetamido-3-((2-palmitamidoethyl)thio)propanamido)-3-hydroxypropanoate] | – | –
1020 nM | – | CCCCCCCCCCCCCCCCn1cc(CCSC[C@H](NC(C)=O)C(=O)N[C@@H](CO)C(=O)OC)nn1 [Compound 27, (S)-Methyl 2-((R)-2-acetamido-3-((2-(1-hexadecyl-1H-1,2,3-triazol-4-yl)ethyl)thio)propanamido)-3-hydroxypropanoate] | – | –
0.065 nM | – | CCCCCCCCCCCCCCCCOC(=O)NCCSC[C@H](NC(C)=O)C(=O)N[C@@H](CO)C(=O)OC [Compound 34, (2S,5R)-Methyl 5-acetamido-2-(hydroxymethyl)-4,11-dioxo-12-oxa-7-thia-3,10-diazaoctacosan-1-oate] | – | –
